# Test: Toxicity liver stage against HepG2, at 10uM
# Type: cell-based
# Set-up: test concentration 10 uM, cell line HepG2-A16-CD81EGFP
# Settings: human, HepG2-A16-CD81EGFP cells; read-out: INHIBITION
# Procedure, shortened: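 Uninfected HepG2-A16-CD81EGFP cells, 3 × 10^3 per well, 1536-well, plated on prespotted compound at 10 μM final, parasite-free screening media added to match infected plates; puromycin 10 μM positive, DMSO 0.5% negative; run in parallel with 48 h PbLuc assay at 37 °C, 5% CO2; viability by CellTiter-Glo luminescence, normalized to controls.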
row,SMILES,cytotoxicity at 10 µM [%]
1,CCNC(=O)[C@@H]1C[C@H](N)CN1Cc1ccc2cccc(Cl)c2n1,5.91
2,CC(CC(=O)N1CCN(c2cnccn2)CC1)c1ccc(F)cc1 (configuration not stated),-48
3,CCN(Cc1ccncc1)CC1(C)Cc2c(N)nc(N)nc2O1 (configuration not stated),2.15
4,Cc1c(C(=O)NC2=NCCS2)cnn1-c1ccc(Cl)cc1,1.51
5,O=C(COc1ccc(-c2ccccc2)nc1)NCC1CC1,6.8
6,CN(Cc1cc(Cl)ccc1Cl)Cc1ncnn1C,-0.943
7,N#Cc1ccc(OC[C@]23COC[C@H]2CN(Cc2ccoc2)C3)nc1,-0.762
8,OC1COCCN(Cc2cccc(N3CCOCC3)c2)C1 (configuration not stated),-12.6
9,COc1ccnc(N2CCN(C(=O)COCC(F)(F)F)CC2)n1,-9.36
10,Cc1cc(C(=O)NCc2ccnc(N3CCOCC3)c2)c(C)s1,-0.426
11,CN1Cc2cc(F)ccc2N(CC(O)C(F)(F)F)CCC1=O (configuration not stated),1.06
12,CCNc1ncc(C2CC(=O)Nc3c2cnn3Cc2ccncc2)cn1 (configuration not stated),-6.87
13,CN(C)C(=O)CN1CC[C@H]2[C@H]1CCN2c1ncccn1,8.28
14,CCC(O)CN1CCN(C(=O)c2cccn2Cc2ccccc2)CC1 (configuration not stated),-8.03
15,CC(C)c1nnc2n1CCN(C(C(N)=O)c1ccc(F)cc1)C2 (configuration not stated),1.54
16,Cc1noc(C2CCN(C(=O)Nc3ccc(N(C)C)nc3)CC2)n1,-3.45
17,Cn1c(CCNc2nccnc2C#N)nc2cc(Cl)ccc21,-6
18,CN(C)C(=O)c1ccc2c(c1)N(C)C(CC(=O)NC(C)(C)CO)CO2 (configuration not stated),8.38
19,CNc1cc(C)nc(C2COCCN2CCOc2ccc(F)cc2)n1 (configuration not stated),3.18
20,O=C1CC(c2ccsc2)c2sc(C(=O)O)c(-c3ccc(F)cc3)c2N1 (configuration not stated),4.4
21,COCCN(Cc1noc(-c2ccc(OC)cc2)n1)C1CC1,5.69

row,SMILES,cytotoxicity at 10 µM [%]
1,CCN1CCCCC1C(=O)Nc1cccc(-c2nnc[nH]2)c1 (configuration not stated),4.03
2,O=C(c1cscn1)N1CCc2[nH]nc(Nc3ccccc3)c2C1,7.82
3,CN(C)C(=O)c1cccnc1-c1ccc2c(c1)OCCO2,5.73
4,CC(C)c1cc(C(=O)N(C)Cc2cccc3ncccc23)n(C)n1,12.3
5,c1nc(N2CCCC2Cn2cncn2)c2sccc2n1 (configuration not stated),-9.19
6,O=C(c1cc(C2CC2)[nH]n1)N1CCN(Cc2ccsc2)CC1,-9.04
7,O=C(c1ccccc1)N1CC[C@H]2C[C@@H](c3nnc(C4CC4)o3)O[C@@H]2C1,-99.2
8,Cc1n[nH]c(C2CN(C(=O)c3ccc4c(c3)COC4)CCO2)n1 (configuration not stated),17.4
9,CC(C)c1cc(C(=O)N2C[C@@H]3CC[C@H]2CN(Cc2cscn2)C3)no1,1.27
10,CC(C)Cc1nc(OCC#N)c(C#N)c2c1CCC2,-1.63
11,Cc1nccn1-c1cccc(C2CCCN(C(=O)c3cc[nH]n3)C2)n1 (configuration not stated),0.481
12,Cc1cc2c(c(=O)n1CCC(=O)O)C=CC(C)(C)O2,10.8
13,CC(C)N1CCOCC2(CCN(c3cnccn3)CC2)C1,-109
14,c1cc(N2CCCC2c2cnccn2)ncn1 (configuration not stated),-22.4
15,Cc1c(C(=O)N(C)C)cccc1N(C)S(C)(=O)=O,8.19
16,Cc1nc(CC(=O)N2CCN(Cc3ccc(C#N)cc3)CC2)cs1,1.91
17,O=C(CCc1ccsc1)NCC1CCN(Cc2cccs2)CC1,12.9
18,Cc1cc(NC(=O)N2CCCC(CO)C2)nn1-c1ccccc1Cl (configuration not stated),8.23
19,O=C(CN(Cc1ccco1)C1CC1)Nc1ccc(Br)cn1,-2.65
20,COc1cccc(CC(=O)N2CCC(NCc3c[nH]nc3C)CC2)c1,-8.98
21,CC(C)(C)c1cc(C[C@H]2CNCC[C@H]2CC(=O)NCc2cccs2)no1,-2.28

row,SMILES,cytotoxicity at 10 µM [%]
1,CC(=O)c1cccc(NC(=O)NCCCc2nc(C(C)C)no2)c1,2.16
2,CC(C)[C@H](NC(=O)NC1CCS(=O)(=O)C1)C(=O)NCc1ccccc1Cl (some centres not stated),5.91
3,O=C(NCC1CC1)C1=NOC2(CCN(Cc3ccc(Cl)c(F)c3)C2)C1 (configuration not stated),13.5
4,COCC(=O)N1CCCC1(C(=O)N(C)C)c1cnccn1 (configuration not stated),3.96
5,COCCS(=O)(=O)NCC(C)c1cccc(C)c1 (configuration not stated),2.03
6,OCC1CCCCN1CCCNCc1cc(O)c2cc(F)ccc2n1 (configuration not stated),-39.2
7,O=C(NCC1CCN(Cc2cc3ccccc3[nH]2)C1)C1CCCCC1 (configuration not stated),9.81
8,CCN(CC)CC1CN(Cc2cccc(C#N)c2)Cc2nccn2C1 (configuration not stated),-127
9,CC(C)C(N)CNS(=O)(=O)Cc1cccc2cccnc12 (configuration not stated),-9.32
10,Fc1ccc(OCC2CCCO2)c(NCc2cn3cccnc3n2)c1 (configuration not stated),-6.31
11,CN(C)C(=O)Cc1ccc(NCc2nccn2C)cc1,-8.73
12,COc1cccc(O[C@H]2CCN(c3nc(C)cc(C)n3)CC[C@@H]2O)c1,2.58
13,CC(C)n1ccnc1CN1CCCN(C(=O)c2ncccc2O)CC1,-3.45
14,COc1ncccc1CN1C[C@@H]2CN(c3ncccn3)C[C@@H]2C1,-5.11
15,C[C@]1(O)CN(CCC(N)=O)CC[C@@H]1Oc1cccc(F)c1,-0.224
16,Cn1cc(CNC2CCS(=O)(=O)C2)c(-c2cc3ccccc3o2)n1 (configuration not stated),-39.1
17,CC(=O)N(C)CC(=O)NC1(c2ccc(F)cc2)CCCC1,0.747
18,CCn1cc(CN2C[C@@H]3CC[C@H]2CN(C(=O)c2ccncc2)C3)cn1,10.2
19,c1cc(N2CCC(CN3CCOCC3)CC2)c2sccc2n1,10.8
20,CCN(Cc1cnn(C)c1)C[C@H]1CC[C@@H](Cc2cccc(C#N)c2)O1,0.194
21,CCNC(c1ccc(Cl)cc1)c1cccnc1 (configuration not stated),5.71

row,SMILES,cytotoxicity at 10 µM [%]
1,CC1(c2ccc(Br)cc2)CC(=O)N(CCC(N)=O)C1=O (configuration not stated),-3.74
2,COc1cc(CN(C)C(=O)NCc2ccccn2)ccc1SC,-8.42
3,O=C(NCc1c(F)cccc1Cl)c1cc(CN2CCCC(O)C2)on1 (configuration not stated),-44.9
4,Cc1ncsc1CN1C[C@@H](O)[C@](O)(CNC(=O)c2ccccn2)C1,-0.973
5,COc1ccc(CC(=O)N2CCCC(n3cc(C)cn3)C2)cc1F (configuration not stated),1.88
6,COc1ccc(C(C)NC(=O)Nc2nnc(C)s2)c(OC)c1 (configuration not stated),9.12
7,Cc1cccc2sc(NC(=O)CN3CCCC(O)(CO)C3)nc12 (configuration not stated),16.9
8,COc1ccc(CN2C[C@H]3CC[C@](O)(c4ccc(C)cn4)[C@H]3C2)c(F)c1,-1.57
9,CSc1cccc(NC(=O)N2CCCC(CNC(=O)c3ccco3)C2)c1 (configuration not stated),-2.4
10,CCOc1c(Cl)cc(Cl)cc1CNCCCn1ccnc1,-1.32
11,c1cncc(-c2ccc3c(c2)CCC32CCN(Cc3ccco3)CC2)c1,17.1
12,CSc1ccc(C(=O)N2CCOCC2c2c(C)nn(C)c2C)o1 (configuration not stated),-2.12
13,Cc1nc(CC(C)C)sc1C(=O)N1CCC(C2(C)OCCO2)CC1,4.21
14,CC(C)OCCOCc1cccc(NC(=O)NCCn2ccnc2)c1,-4.63
15,Cn1cccc1C(=O)N1CCCC2(CCCN2S(C)(=O)=O)C1 (configuration not stated),6.28
16,O=C(NCc1cccnc1N1CCCCC1)c1cccs1,-4.43
17,O=C(c1ccncc1)N1CCn2c(nnc2-c2ccccc2)C1,4.45
18,Cc1cnccc1NCCn1ccnc1C1CCOC1 (configuration not stated),3.8
19,CS(=O)(=O)NCC1CCCN(C(=O)CCCc2ccccc2)C1 (configuration not stated),-2.78
